From ChEMBL document CHEMBL4152346, “Sulfonamido-2-arylbenzoxazole GroEL/ES Inhibitors as Potent Antibacterials against Methicillin-Resistant Staphylococcus aureus (MRSA)” (J Med Chem, 2018)
The source made the active and inactive calls. No rule for the calls is given here.

Columns and labels:
Assay type in all cases: functional, organism-based
Klebsiella pneumoniae = assay: Antibacterial activity against Klebsiella pneumoniae ATCC 13883 after 6 to 8 hrs
Method in brief: (§1)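 Stagnant liquid-culture proliferation assay at 37°C in broth cation-adjusted with 25 mg/L Ca²⁺ and 12.5 mg/L Mg²⁺, with compounds stamped into the wells. […] OD600 turbidity was read at 6–8 h (K. pneumoniae, E. cloacae, P. aeruginosa) or 24 h (A. baumannii). EC50 came from non-linear regression, averaged in log form over replicates.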

Acinetobacter baumannii = assay: Antibacterial activity against Acinetobacter baumannii ATCC 19606 after 24 hrs; settings: ATCC 19606 = CIP 70.34 = JCM 6841; method in brief: as §1
Pseudomonas aeruginosa = assay: Antibacterial activity against Pseudomonas aeruginosa ATCC 10145 after 6 to 8 hrs; method in brief: as §1
Enterobacter cloacae = assay: Antibacterial activity against Enterobacter cloacae subsp. cloacae ATCC 13047 after 6 to 8 hrs; method in brief: as §1

Row | SMILES | Activity (Klebsiella pneumoniae) | Activity (Acinetobacter baumannii) | Activity (Pseudomonas aeruginosa) | Activity (Enterobacter cloacae)
1 | Cc1ccc(S(=O)(=O)Nc2ccc(-c3nc4cc(NS(=O)(=O)c5ccc(C)cc5)ccc4o3)cc2)cc1 | inactive | inactive | inactive | inactive
2 | O=S(=O)(Nc1ccc(-c2nc3cc(NS(=O)(=O)C(F)(F)F)ccc3o2)cc1)C(F)(F)F | inactive | inactive | inactive | inactive
3 | O=S(=O)(Nc1ccc(-c2nc3cc(NS(=O)(=O)c4ccccc4Br)ccc3o2)cc1)c1ccccc1Br | inactive | inactive | inactive | inactive
4 | O=C(O)c1ccc(S(=O)(=O)Nc2ccc(-c3nc4cc(NS(=O)(=O)c5ccc(C(=O)O)cc5)ccc4o3)cc2)cc1 | inactive | inactive | inactive | inactive
5 | O=S(=O)(Nc1ccc(-c2nc3cc(NS(=O)(=O)c4ccc(F)cc4)ccc3o2)cc1)c1ccc(F)cc1 | inactive | inactive | inactive | inactive
6 | Cc1ccc(S(=O)(=O)Nc2ccc(-c3nc4ccc(NS(=O)(=O)c5ccc(C)cc5)cc4[nH]3)cc2)cc1 | inactive | inactive | inactive | inactive
7 | O=S(=O)(Nc1ccc(-c2nc3cc(NS(=O)(=O)c4cccc5nsnc45)ccc3o2)cc1)c1cccc2nsnc12 | inactive | inactive | inactive | inactive
8 | COC(=O)c1ccccc1S(=O)(=O)Nc1ccc(-c2nc3cc(NS(=O)(=O)c4ccccc4C(=O)OC)ccc3o2)cc1 | inactive | inactive | inactive | inactive
9 | O=[N+]([O-])c1ccccc1S(=O)(=O)Nc1ccc(-c2nc3cc(NS(=O)(=O)c4ccccc4[N+](=O)[O-])ccc3o2)cc1 | inactive | inactive | inactive | inactive
10 | COC(=O)c1cccc(S(=O)(=O)Nc2ccc(-c3nc4cc(NS(=O)(=O)c5cccc(C(=O)OC)c5)ccc4o3)cc2)c1 | inactive | inactive | inactive | inactive
11 | COC(=O)c1ccc(S(=O)(=O)Nc2ccc(-c3nc4cc(NS(=O)(=O)c5ccc(C(=O)OC)cc5)ccc4o3)cc2)cc1 | inactive | inactive | inactive | inactive
12 | O=S(=O)(Nc1ccc(-c2nc3cc(NS(=O)(=O)c4cccc(F)c4)ccc3o2)cc1)c1cccc(F)c1 | inactive | inactive | inactive | inactive
13 | O=S(=O)(Nc1ccc(-c2nc3cc(NS(=O)(=O)c4ccccc4C(F)(F)F)ccc3o2)cc1)c1ccccc1C(F)(F)F | inactive | inactive | inactive | inactive
14 | N#Cc1ccccc1S(=O)(=O)Nc1ccc(-c2nc3cc(NS(=O)(=O)c4ccccc4C#N)ccc3o2)cc1 | inactive | inactive | inactive | inactive
15 | O=S(=O)(Nc1ccc(-c2nc3cc(NS(=O)(=O)c4ccccc4F)ccc3o2)cc1)c1ccccc1F | inactive | inactive | inactive | inactive
16 | O=S(=O)(Nc1ccc(-c2nc3cc(NS(=O)(=O)c4ccc5nsnc5c4)ccc3o2)cc1)c1ccc2nsnc2c1 | inactive | inactive | inactive | inactive
17 | COc1cccc(S(=O)(=O)Nc2ccc(-c3nc4cc(NS(=O)(=O)c5cccc(OC)c5)ccc4o3)cc2)c1 | inactive | inactive | inactive | inactive
18 | O=S(=O)(Nc1ccc(-c2nc3cc(NS(=O)(=O)c4cccs4)ccc3o2)cc1)c1cccs1 | inactive | inactive | inactive | inactive
19 | O=S(=O)(Nc1ccc(-c2nc3cc(NS(=O)(=O)c4ccc(Br)cc4)ccc3o2)cc1)c1ccc(Br)cc1 | inactive | inactive | inactive | inactive
20 | Nc1ccccc1S(=O)(=O)Nc1ccc(-c2nc3cc(NS(=O)(=O)c4ccccc4N)ccc3o2)cc1 | inactive | inactive | inactive | inactive
21 | O=S(=O)(Nc1ccc(-c2nc3cc(NS(=O)(=O)c4cccc5nonc45)ccc3o2)cc1)c1cccc2nonc12 | inactive | inactive | inactive | inactive

Row | SMILES | Activity (Klebsiella pneumoniae) | Activity (Acinetobacter baumannii) | Activity (Pseudomonas aeruginosa) | Activity (Enterobacter cloacae)
22 | O=S(=O)(Nc1ccc(-c2nc3cc(NS(=O)(=O)c4ccc(O)cc4)ccc3o2)cc1)c1ccc(O)cc1 | Active | Active | Active | Active
23 | O=S(=O)(Nc1ccc(-c2nc3cc(NS(=O)(=O)c4ccc(C(F)(F)F)cc4)ccc3o2)cc1)c1ccc(C(F)(F)F)cc1 | inactive | inactive | inactive | inactive
24 | O=S(=O)(Nc1ccc(-c2nc3cc(NS(=O)(=O)c4cccc5ccccc45)ccc3o2)cc1)c1cccc2ccccc12 | inactive | inactive | inactive | inactive
25 | COc1ccccc1S(=O)(=O)Nc1ccc(-c2nc3cc(NS(=O)(=O)c4ccccc4OC)ccc3o2)cc1 | inactive | inactive | inactive | inactive
26 | O=S(=O)(Nc1ccc(-c2nc3cc(NS(=O)(=O)c4cccc(Br)c4)ccc3o2)cc1)c1cccc(Br)c1 | inactive | inactive | inactive | inactive
27 | Cc1cccc(S(=O)(=O)Nc2ccc(-c3nc4cc(NS(=O)(=O)c5cccc(C)c5)ccc4o3)cc2)c1 | inactive | inactive | inactive | inactive
28 | N#Cc1ccc(S(=O)(=O)Nc2ccc(-c3nc4cc(NS(=O)(=O)c5ccc(C#N)cc5)ccc4o3)cc2)cc1 | inactive | inactive | inactive | inactive
29 | O=S(=O)(Nc1ccc(-c2nc3cc(NS(=O)(=O)c4ccc5ccccc5c4)ccc3o2)cc1)c1ccc2ccccc2c1 | inactive | inactive | inactive | inactive
30 | CS(=O)(=O)Nc1ccc(-c2nc3cc(NS(C)(=O)=O)ccc3o2)cc1 | inactive | inactive | inactive | inactive
31 | O=c1ccc2cc(S(=O)(=O)Nc3ccc(-c4nc5cc(NS(=O)(=O)c6ccc7oc(=O)ccc7c6)ccc5o4)cc3)ccc2o1 | inactive | inactive | inactive | inactive
32 | O=S(=O)(Nc1ccc(-c2nc3cc(NS(=O)(=O)c4ccccc4Cl)ccc3o2)cc1)c1ccccc1Cl | inactive | inactive | inactive | inactive
33 | N#Cc1cccc(S(=O)(=O)Nc2ccc(-c3nc4cc(NS(=O)(=O)c5cccc(C#N)c5)ccc4o3)cc2)c1 | inactive | inactive | inactive | inactive
34 | Cc1ccccc1S(=O)(=O)Nc1ccc(-c2nc3cc(NS(=O)(=O)c4ccccc4C)ccc3o2)cc1 | inactive | inactive | inactive | inactive
35 | O=C(O)c1cccc(S(=O)(=O)Nc2ccc(-c3nc4cc(NS(=O)(=O)c5cccc(C(=O)O)c5)ccc4o3)cc2)c1 | inactive | inactive | inactive | inactive
36 | O=[N+]([O-])c1cccc(S(=O)(=O)Nc2ccc(-c3nc4cc(NS(=O)(=O)c5cccc([N+](=O)[O-])c5)ccc4o3)cc2)c1 | inactive | inactive | inactive | inactive
37 | Nc1ccc(S(=O)(=O)Nc2ccc(-c3nc4cc(NS(=O)(=O)c5ccc(N)cc5)ccc4o3)cc2)cc1 | inactive | inactive | inactive | inactive
38 | Nc1cccc(S(=O)(=O)Nc2ccc(-c3nc4cc(NS(=O)(=O)c5cccc(N)c5)ccc4o3)cc2)c1 | inactive | inactive | inactive | inactive
39 | O=S(=O)(Nc1ccc(-c2nc3cc(NS(=O)(=O)c4ccccc4)ccc3o2)cc1)c1ccccc1 | inactive | inactive | inactive | inactive
40 | O=S(=O)(Nc1ccc(-c2nc3cc(NS(=O)(=O)c4ccccc4O)ccc3o2)cc1)c1ccccc1O | inactive | inactive | inactive | inactive
41 | CCCS(=O)(=O)Nc1ccc(-c2nc3cc(NS(=O)(=O)CCC)ccc3o2)cc1 | inactive | inactive | inactive | inactive
